Screening results (PubChem)
MsrA inhibitor = inhibitors of bovine MsrA; 360,000 compounds, 0.75% hits; inhibition, % at 15.5 µM; purified bovine MsrA, absorbance read-out; in the data active = inhibition above about 4.5%;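 note: 0% = vehicle wells with enzyme and 100% = reference inhibitor wells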
HGIII-sPLA2 inh = Blocks human group III sPLA2 activity; inhibition, % at 12.2 µM; Q9NZ20; 370,000 compounds, 0.56% hits; QFRET BODIPY PC-A2 liposome hydrolysis, fluorescence; AID 743126;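 active = inhibition above mean plus 3 SD of compounds lying within the high and low control bounds, cut at about 19% in these data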;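 note: 0% = median of test compound wells and 100% = no enzyme DMSO wells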
ASAP1 inh = inhibitors of human ASAP1 ArfGAP activity; Q9ULH1; ASAP1-stimulated ARF1 GTP hydrolysis, GDP FP detection; inhibition, % at 16.5 µM; 360,000 compounds, 0.19% hits; in the data active = inhibition above about 25%;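 note: 0% = vehicle with enzyme and substrate and 100% = no enzyme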
Target sequence (Q9ULH1 325-724 limits assumed): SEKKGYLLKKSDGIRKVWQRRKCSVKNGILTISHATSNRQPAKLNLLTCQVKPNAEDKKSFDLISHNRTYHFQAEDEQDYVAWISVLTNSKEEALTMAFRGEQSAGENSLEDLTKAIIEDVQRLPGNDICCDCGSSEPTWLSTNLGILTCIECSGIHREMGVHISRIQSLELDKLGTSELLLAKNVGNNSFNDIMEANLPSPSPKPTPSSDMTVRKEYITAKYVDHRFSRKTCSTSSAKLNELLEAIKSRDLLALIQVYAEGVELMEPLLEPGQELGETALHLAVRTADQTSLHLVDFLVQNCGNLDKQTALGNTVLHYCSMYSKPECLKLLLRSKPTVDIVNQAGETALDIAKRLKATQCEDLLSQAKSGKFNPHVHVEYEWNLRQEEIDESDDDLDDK
ARFGAP1 inhibitor = inhibitors of rat ARFGAP1; Arfgap1-stimulated ARF1 GTP hydrolysis, GDP FP detection; inhibition, % at 16.5 µM; 360,000 compounds, 0.26% hits; AID 651572;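 active = inhibition above a per-plate limit, mean inhibition of low control wells plus 3 SD, cut at about 25% in these data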;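 note: 0% = DMSO wells with enzyme and 100% = wells lacking Arfgap1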
Target sequence (Q62848 1-136 limits assumed): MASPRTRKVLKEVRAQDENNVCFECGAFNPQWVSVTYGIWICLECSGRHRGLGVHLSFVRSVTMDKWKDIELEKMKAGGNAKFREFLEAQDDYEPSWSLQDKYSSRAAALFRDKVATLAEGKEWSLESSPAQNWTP
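material = rat Arfgap1 catalytic domain, aa 1-136 | also added = human ARF1(Δ1-17)-GTP substrate | compound dosing = one concentration, 16.5 µM, DMSO 1.26% | times = GTP hydrolysis reaction 2 h at 25 °C | measured by = FP, GDP Alexa 633 tracer displaced from anti-GDP antibody, 620/688 nm | evaluation = percent inhibition of Arfgap1-stimulated GTP hydrolysis | replication = single well per compound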
MsrA act = bovine methionine sulfoxide reductase A activation | AID 602163 | activation, % at 10.6 µM | purified bovine MsrA, absorbance read-out | 360,000 compounds, 0.3% hits; in the data active = activation above about 7.5%;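 note: 0% = vehicle and 100% = reference activator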
NR1D1 modulator = modulators of human Rev-erb alpha DNA binding; 370,000 compounds, 0.79% hits; activity, % at 10 µM; Rev-erbα–FITC-DNA binding, fluorescence polarization, 90 min; AID 1259318; P20393;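 active = activity above about 14%, limit read from the data; passing the limit was not always enough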;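 note: 0% = DMSO wells with 35 nM protein and 100% = DMSO wells with 750 nM protein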
Rev-erbA confirm = confirmation of modulators of human Rev-erb alpha DNA binding | shares compounds with NR1D1 modulator | Rev-erb alpha FITC-DNA binding, fluorescence polarization, 90 min | activation, % at 25 µM | 3,000 compounds, 61% hits | AID 1259319;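 active = activation at or above a set limit, or at least 3 SD above the negative control mean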;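 note: 0% = 35 nM protein with DMSO and 100% = 750 nM protein high control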
RORg counter = counter-screen for Rev-erb alpha modulators: RORgamma DNA binding; shares compounds with NR1D1 modulator; purified RORgamma protein-FITC-DNA binding, fluorescence polarization; IC50, µM; 910 compounds, 8% hits; AID 1259320;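 active = Compounds whose fitted half-maximal concentration for disrupting protein-DNA binding is below 10 micromolar; the record names Rev-erb in its text, so the target is in doubt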
* hit, by the source's call; / = no result given. Compounds with a hit are over-represented: about 2.7% of the library has one in this group of screens.

SMILES | MsrA inhibitor | HGIII-sPLA2 inh | ASAP1 inh | ARFGAP1 inhibitor | MsrA act | NR1D1 modulator | Rev-erbA confirm | RORg counter
Cc1cc(NC(=O)CC(C)(C)C)nc2c1c(=O)oc1ccccc12 | 0 | 9 | -3 | 0 | -1 | 38* | 8 | /
N#Cc1nc(-c2ccc(OCc3ccc(Cl)cc3)cc2)oc1N1CCOCC1 | 0 | -3 | -5 | 0 | -7 | 38* | -3 | /
CCOC(=O)c1c(NC(=O)C2Cc3ccccc3C(=O)O2)sc2c1CCCC2 (stereo not drawn) | 0 | 4 | 0 | 10 | -15 | 35* | 14* | /
CCN(CC)S(=O)(=O)c1ccc(F)cc1 | 0 | 2 | 6 | -14 | -11 | 37* | 6 | /
COc1ccc(-c2cccc3[nH]c4c(c23)CCN2C(=O)[C@H]3[C@H](C)ON(C)[C@H]3C[C@@H]42)cc1 | 0 | -13 | 13 | 9 | / | 0 | / | /
COc1ccccc1/C=N/NC(=O)c1cc2c(OC)c(OC)ccc2[nH]1 | 4 | -1 | -7 | 3 | -4 | -1 | / | /
CCc1ccc(C(=O)COC(=O)c2ccc(-c3nnc(-c4ccccc4)o3)cc2)cc1 | -2 | 5 | 19 | 1 | -3 | 23* | 8 | /
COc1ccc(-c2cc(C(=O)NN=C/C(C)=C/c3ccccc3)[nH]n2)cc1 | / | -10 | / | / | / | -17 | / | /
Cc1ccc(-c2c(C(=O)NC3CCCC3)oc(=O)c3ccccc23)cc1 | / | 7 | / | / | / | 6 | / | /
COc1cc(NC(=O)c2oc3ccccc3c2C)ccc1NC(=O)c1ccco1 | 3 | -15 | 0 | 14 | -1 | 0 | / | /
COc1ccccc1N1N=C(C(=O)c2ccccc2)C2C(=O)N(c3ccc(Br)cc3)C(=O)C21 (stereo not drawn) | 0 | 1 | 6 | 4 | -2 | 29* | 31* | >40
COC(=O)[C@H]1C[C@@]2(N3CCCCC3)c3ccccc3N(C(=O)OC(C)(C)C)[C@H]2N1C(=O)OC(C)(C)C | / | 15 | / | / | / | -12 | / | /
CC(C)(C)S(=O)(=O)/C(C#N)=C/c1cccn1S(=O)(=O)c1ccccc1 | 3 | -1 | -10 | -7 | -2 | 17* | 11* | /
Cc1ccsc1C(=O)Nc1ccc(O)c(-c2nc3ccccc3s2)c1 | 2 | -9 | -6 | 3 | -5 | 450* | 354* | >40
CCOc1ccc(NC(=O)CN(C)C(=O)c2cccc(S(=O)(=O)N3CCN(C)CC3)c2)cc1OCC | 0 | -3 | 4 | -10 | -4 | -2 | / | /
COc1cc2c(cc1OC)C1(Nc3c-2c(C)nn3-c2ccccc2)C(=O)Nc2ccccc21 (stereo not drawn) | 0 | 0 | 11 | 11 | 1 | 18* | 3 | /
NS(=O)(=O)c1ccc(CNC(=O)c2cc(-c3cccnc3)nc3ccc(Br)cc23)cc1 | 2 | -6 | 6 | 11 | -12 | 43* | 31* | 1.3*
CCN(CC)c1ccc2cc(-c3nc(-c4ccc(OC)cc4)cs3)c(=O)oc2c1 | 0 | -48 | 4 | -6 | / | 40* | 29* | /
COC(=O)c1sc(C(F)(F)F)c(-c2ccccc2)c1S(=O)(=O)N1CCCC1 | 0 | -4 | -11 | 6 | 0 | 24* | 27* | /
N#CC(C#N)=C1C=C2C=C(N3CCOCC3)CCC2CC1 (stereo not drawn) | -1 | -131 | 8 | -6 | 2 | 305* | 111* | >40
Cc1ccc(Cc2c(-c3ccc(C#N)cc3)nc3ccc(Br)cn23)cc1 | 0 | -9 | -13 | 1 | -3 | 29* | 6 | /
S=C1Nc2ccccc2CS1 | 2 | 9 | 1 | -5 | -7 | 2 | / | /
Cc1cccc(S(=O)(=O)NNC(=O)c2cc(-c3ccc(F)cc3)nc3ccccc23)c1 | 2 | -33 | 8 | -8 | -2 | 0 | / | /
Cc1ccc(O)c(C2=NCCNC(C(F)(F)F)=C2)c1 | 2 | 1 | 4 | -3 | -2 | 4 | / | /
COc1ccc(N2CCN(CCCNC(=O)CCc3ccc(F)cc3)CC2)cc1 | / | 5 | / | / | / | 3 | / | /
SMILES | MsrA inhibitor | HGIII-sPLA2 inh | ASAP1 inh | ARFGAP1 inhibitor | MsrA act | NR1D1 modulator | Rev-erbA confirm | RORg counter
Cc1nc(N(C)C2CCCCC2)c2nnn(Cc3ccc(F)cc3)c2n1 | 0 | 3 | 0 | 1 | -2 | 31* | -6 | /
O=C[C@H](O)[C@H]1OC(=O)[C@@H](O)[C@H]1O | / | / | / | / | / | -4 | / | /
CCC(=O)NCCNc1nc2cc(C)c(C)cc2cc1C#N | 0 | 1 | -10 | 2 | 2 | -2 | / | /
Cc1nc2ccc3nc(NC(=O)c4ccc5c(c4)OCCO5)sc3c2s1 | 2 | -7 | 3 | -6 | -3 | 78* | 39* | >40
COC(=O)C1CN(C2CCCC2)CCS(=O)(=O)N1Cc1cn(Cc2ccc(F)cc2)nn1 (stereo not drawn) | / | 4 | / | / | / | -2 | / | /
CC1(C)CC(=O)C=C(c2ccc(-c3ccccc3)cc2)C1=O | 0 | -4 | 4 | -2 | -2 | 3 | / | /
CC(C)OC(=O)CC(=O)CSc1nc(-c2ccc(F)cc2)cc(-c2ccccc2)c1C#N | 4 | -2 | 2 | 20 | -2 | 36* | 26* | /
O=C1OCCN1C(=O)[C@H]1[C@H](c2ccc([N+](=O)[O-])cc2)C(c2ccc(F)cc2)=NN1c1ccccc1 | 2 | -17 | 7 | 0 | -1 | -3 | / | /
C#CCNC(=O)C[C@@H]1C(=O)N(Cc2ccc(OC)cc2)/C2=C/CCCCC[C@@]21C(=O)OCC | / | 5 | / | / | / | -1 | / | /
COc1ccccc1-c1nnc(NC(=O)c2ccc3c(c2)OCO3)s1 | -1 | 3 | 5 | 5 | -2 | 55* | 10 | /
O=C(NCC1CCCO1)c1cn(Cc2ccccc2)nc1-c1ccccc1 (stereo not drawn) | 1 | 9 | -13 | -3 | -2 | 27* | -5 | /
CCc1nc2c(c(SC)nn2-c2ccccc2)c(N)c1C(=O)OC | 0 | -1 | 5 | 1 | -5 | 26* | 7 | /
CC(C)(C)c1nc(SCC(=O)Nc2ccc(N3CCOCC3)cc2)c2ccccc2n1 | 0 | 6 | 5 | 6 | -4 | 53* | 17* | /
CC(=O)c1ccc(N2CCN(S(=O)(=O)c3ccc4ccccc4c3)CC2)cc1 | 1 | 8 | 9 | 0 | 0 | -4 | / | /
CCOC(=O)c1cc2c(=O)n3ccccc3nc2n(CCCOC)c1=NC(=O)C(C)(C)C | -1 | 6 | 0 | -6 | -1 | 2 | / | /
O=C(Cc1cccc2ccccc12)Nc1ccc(-c2cc3ccccc3oc2=O)cc1 | 5.3* | -16 | -1 | 10 | -2 | 27* | -2 | /
COc1ccc(-c2cc3nc(C)cc(N4CCN(C(=O)c5cccnc5)CC4)n3n2)cc1 | 1 | 0 | 20 | 11 | -1 | 5 | / | /
O=C(CSc1ncnc2c1sc1ccccc12)Nc1ccc(Br)cc1 | 0 | -6 | -6 | 3 | -2 | 293* | 195* | >40
CC(=O)Nc1ccc(NC(=O)CSc2nnc(-c3cc4ccccc4o3)n2C)cc1 | 0 | 0 | -3 | 8 | -6 | 3 | / | /
